Results taken from PMC5469413 (Journal of immunology (Baltimore, Md. : 1950), 2017).

Key:
Staphylococcus aureus = test: Bacterial killing assay with recombinant whole IFN-β; format: cell-based; conditions: 5×10^2 units/ml mIFN-β incubated at 37°C for 60 min, then bacteria 3 hours, CFU
Staphylococcus epidermis = test: Bacterial killing assay with recombinant whole IFN-β; format: cell-based; conditions: incubated with IFN-β (Fig. S1)
Method in brief: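 Overnight cultures subcultured to mid-log (OD₆₀₀=0.4), washed in sterile PBS and renormalised to OD₆₀₀=0.4. Bacteria resuspended in assay medium and incubated with recombinant whole IFN-β or vehicle in 100 μl reactions at 37°C with shaking. Ten-fold serial dilutions plated on LB to count surviving CFU.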

Escherichia coli = test: Bacterial killing assay with recombinant whole IFN-β; format: cell-based; conditions: increasing doses of IFN-β, 3 hours, CFU
[1] = tested on: S. aureus isogenic mutant lacking the dlt gene (Δdlt); test: Bacterial killing assay with recombinant whole IFN-β, dlt-deficient strain; format: cell-based, Staphylococcus aureus; conditions: increasing concentrations of IFN-β, 3 hours, CFU
[2] = tested on: gram-negative strains of bacteria; test: Killing assay with IFN-β helix 4 peptide, gram-negative bacteria; format: cell-based; conditions: bacteria 1×10^5/ml, 6 μM mouse helix 4 peptide, 3 hours, 37°C, CFU (Fig. 6I)

mIFN-β: recombinant whole mouse IFN-β (PBL Interferon)
killing of S. aureus after pre-incubation at 37°C (Staphylococcus aureus): killing was not lost
killing of Staphylococcus epidermis (Staphylococcus epidermis): observed killing
inhibitory or killing effect on Escherichia coli (Escherichia coli): did not observe any inhibitory or killing effect
killing of Δdlt S. aureus compared to WT [1]: increased killing of Δdlt bacteria compared to WT
antimicrobial activity against gram-negative bacteria [2]: significantly less effective
